# Measured values: ChEMBL document CHEMBL4813972, “A grafted peptidomimetic for EGFR heterodimerization inhibition: Implications in NSCLC models” (Eur J Med Chem, 2021)
# Active and inactive are the calls of the source. The rule behind the calls is not given here.
# Experiments:
# [1] = biological target: Receptor tyrosine-protein kinase erbB-2 (Homo sapiens) (UniProt P04626); assay: Binding affinity to HER2 (unknown origin) assessed as reduction in heterodimerization of HER2/EGFR by competitive based SPR analysis
# Receptor tyrosine-protein kinase erbB-2 (Homo sapiens), sequence (P04626 whole entry, the tested form may be a part): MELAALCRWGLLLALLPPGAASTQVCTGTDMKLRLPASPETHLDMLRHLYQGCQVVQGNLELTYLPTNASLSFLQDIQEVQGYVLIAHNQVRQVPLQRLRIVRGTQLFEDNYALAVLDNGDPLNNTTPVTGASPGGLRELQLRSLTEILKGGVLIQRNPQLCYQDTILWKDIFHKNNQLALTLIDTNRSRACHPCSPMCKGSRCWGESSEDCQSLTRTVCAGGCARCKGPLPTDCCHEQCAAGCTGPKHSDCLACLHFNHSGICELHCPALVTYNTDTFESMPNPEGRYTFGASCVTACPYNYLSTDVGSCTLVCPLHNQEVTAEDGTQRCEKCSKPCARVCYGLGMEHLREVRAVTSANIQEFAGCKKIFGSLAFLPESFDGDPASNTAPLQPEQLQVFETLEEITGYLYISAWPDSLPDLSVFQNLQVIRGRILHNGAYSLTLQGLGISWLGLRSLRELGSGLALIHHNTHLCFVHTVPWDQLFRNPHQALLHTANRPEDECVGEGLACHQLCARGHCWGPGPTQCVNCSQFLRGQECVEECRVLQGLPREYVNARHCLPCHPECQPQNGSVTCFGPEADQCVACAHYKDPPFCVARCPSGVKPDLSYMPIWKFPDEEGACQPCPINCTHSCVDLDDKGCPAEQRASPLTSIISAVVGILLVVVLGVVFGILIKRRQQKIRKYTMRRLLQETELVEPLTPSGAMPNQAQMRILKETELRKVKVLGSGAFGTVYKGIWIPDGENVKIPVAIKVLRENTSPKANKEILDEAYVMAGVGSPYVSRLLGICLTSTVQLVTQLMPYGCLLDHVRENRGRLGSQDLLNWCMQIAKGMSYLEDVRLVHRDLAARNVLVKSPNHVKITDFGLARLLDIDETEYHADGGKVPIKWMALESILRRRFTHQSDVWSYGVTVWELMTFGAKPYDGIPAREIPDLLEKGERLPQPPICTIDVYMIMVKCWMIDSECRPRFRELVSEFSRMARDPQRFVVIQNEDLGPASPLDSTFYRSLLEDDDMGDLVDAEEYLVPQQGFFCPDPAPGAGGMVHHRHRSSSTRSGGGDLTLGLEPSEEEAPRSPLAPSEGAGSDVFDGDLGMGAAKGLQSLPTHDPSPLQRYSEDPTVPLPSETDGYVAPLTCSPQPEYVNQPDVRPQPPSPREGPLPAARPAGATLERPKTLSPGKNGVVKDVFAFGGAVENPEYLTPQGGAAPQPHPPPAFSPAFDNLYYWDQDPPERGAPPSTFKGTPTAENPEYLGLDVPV
# In short: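 Competitive SPR: EGFR with EGF immobilized on a CM5 chip. HER2 protein fixed at 200 nM was preincubated 15 min in HEPES buffer with varying peptide, then injected. Read-out was the drop in response units. Surface regenerated with glycine pH 2.2 between injections.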
# [2] = system: Mus musculus; assay: In vivo inhibition of HER2/HER3 dimerization in human A549 cells harbouring KRAS mutant/wild type EGFR xenografted in Foxn1nu/Foxn1+ mouse by measuring reduction in red fluorescence at 6 mg/kg, iv administered twice a week for 5 weeks by proximity ligation assay; type: functional, organism-based
# In short: (§1)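 Lung tumor sections from the A549-Red-FLuc i.v. metastasis mice (6 mg/kg i.v. twice weekly; sacrificed day 35). FFPE sections had citrate pH 6.0 antigen retrieval at 100 °C, peroxidase and serum blocking, primaries overnight at 4 °C, and PLA probes for EGFR:HER2 and HER2:HER3. Red fluorescence imaged at 40×.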
# [3] = system: NCI-H1975; assay: Synergistic antiproliferative activity against human NCI-H1975 cells assessed as combination index after 72 hrs in presence of lapatinib by cell titer glo assay; type: functional
# [4] = biological target: Receptor tyrosine-protein kinase erbB-2 (Homo sapiens) (UniProt P04626); assay: Binding affinity to HER2 ECD (unknown origin) by SPR analysis
# [5] = system: NCI-H1975; assay: Synergistic antiproliferative activity against human NCI-H1975 cells assessed as combination index after 72 hrs in presence of erlotinib by cell titer glo assay; type: functional
# [6] = system: Mus musculus; assay: In vivo inhibition of HER2/EGFR dimerization in human A549 cells harbouring KRAS mutant/wild type EGFR xenografted in Foxn1nu/Foxn1+ mouse by measuring reduction in red fluorescence at 6 mg/kg, iv administered twice a week for 5 weeks by proximity ligation assay; type: functional, organism-based; in short: as §1
# [7] = Toxicity in Foxn1nu/Foxn1+ mouse xenografted with human Calu-3 cells assessed as effect on body weight at 8 mg/kg, IT(Intratumoral) administered thrice a week for 28 days and measured on day 28; type: organism-based; conditions: in vivo, other, 672 h, time 28 day
# [8] = Thermal stability of compound at 15 uM incubated at 25 to 75 degC by Circular dichroism spectrometry; type: physicochemical
# In short: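 Peptide at 15 μM in acetonitrile. Ellipticity recorded from 25 to 75 °C in 5 °C steps.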
# [9] = Toxicity in Foxn1nu/Foxn1+ mouse xenografted with human A549 cells harbouring KRAS mutant/wild type EGFR assessed as enlarged cells in lung at 6 mg/kg, iv administered twice a week for 5 weeks; conditions: in vivo, 840 h
structure (smiles),measurement,setting,value
CC[C@H](C)[C@H]1C(=O)NC(=O)[C@H](CCCNC(=N)N)NC(=O)C[C@@H](c2cccc3ccccc23)NC(=O)N[C@H]2CSSC[C@H](NC(=O)C[C@@H](c3cccc4ccccc34)NC(=O)[C@H](CCCNC(=N)N)NC(=O)[C@@H]3CCCN3C(=O)[C@@H]3CCCN13)C(=O)N[C@@H](Cc1ccccc1)C(=O)N1CCC[C@H]1C(=O)N[C@@H](CC(=O)O)C(=O)NC(=O)[C@H](CC(=O)O)NC(=O)[C@H](Cc1ccccc1)NC2=O,Activity,[1],Active
same,inhibition,[2],Active
same,CI,[3],0.83
same,Activity,[4],Dose-Dependent Effect
same,CI,[5],0.76
same,inhibition,[6],Active
same,Activity,[7],Non-Toxic
same,Stabilty,[8],Stable
same,Activity,[9],Non-Toxic
